Experimental findings from the array DNA melting data of Ke et al. (doi:10.1101/2024.01.08.574731) are described below.

A short description of series [1]: folding enthalpy; higher = less favourable; fluorescence melt of hairpins on a sequencing array, two-state fit. Particulars: sodium 0.088 M. The essentials: (§1)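 To match UV melts, fitted temperatures were raised by 9.35 °C. These fits were bootstrapped two-state models that gave melting temperature and folding enthalpy, combined by inverse variance over four replicates. The input was normalised Cy3 fluorescence of library hairpins with annealed Cy3 and quencher oligos on a sequenced MiSeq flow cell, imaged in 50 mM Na-HEPES pH 8.0, 25 mM NaCl in 2.5 °C steps up to 60 °C.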

Series [2] in a line: melting temperature; fluorescence melt of hairpins on a sequencing array, two-state fit, raised by 9.35 °C to match UV melts. The note with it: sodium 0.088 M. In short, it runs like this: as §1

Consider GCTAAGCGAAAGCATCGC ((.(.((....)).).)), for which the folding enthalpy in series [1] is -11.1 kcal/mol. In addition, in series [2], the Tm was 30.7 °C.
The corresponding values for GCTTCATCGAAAGATAGC (((..(((....)))))) are -13 kcal/mol and 28.3 °C.
The matching figures for GATCAGGGAAACCTGACC (.(((((....))))).): -17.2 kcal/mol and 36.3 °C.
On to GGGACTGAAAAGTCCC ((((((....)))))), for which the folding enthalpy in series [1] was -33.7 kcal/mol. Further, in series [2], the Tm amounted to 68.3 °C.
As for GATCTGTTATCAGATC ((((((....)))))), the folding enthalpy in series [1] is -39.8 kcal/mol. Moreover, the Tm in series [2] is 50.7 °C.
Regarding GCATAAGGAAACTTACGC ((.((((....)))).)), the folding enthalpy in series [1] is -21.7 kcal/mol. The Tm in series [2] worked out at 31.6 °C.
TAATCGAAAGATTA (((((....))))): in series [1], the folding enthalpy was -15.2 kcal/mol. Besides, the Tm in series [2] stood at 38.9 °C.
On to GGCGATGGAAACGTCGTC (.(((.(....).))).), for which, in series [1], the folding enthalpy was -39.5 kcal/mol. In series [2], the Tm was determined as 46.2 °C.
For GGGTGCGGAAACGCATCC ((.((((....)))).)), in series [1], the folding enthalpy was -29.8 kcal/mol. Also, the Tm in series [2] was 64.7 °C.
On to GTTACGGGAAACCGCAAC (((.(((....))).))), for which, in series [1], the folding enthalpy is -26 kcal/mol. For the same sequence, the Tm in series [2] is 41.7 °C.
GATCGGAGGCCCGATC ((((((....)))))): the folding enthalpy in series [1] is -34.1 kcal/mol. Moreover, the Tm in series [2] was 56.4 °C.
In the case of GTTTGAGGAAACTTGAAC (((..((....))..))), in series [1], the folding enthalpy was -17.3 kcal/mol. The Tm in series [2] turned out to be 33.1 °C.
In the case of GATCATTGGATGATC ((((((...)))))), the folding enthalpy in series [1] was -31.7 kcal/mol. For the same sequence, the Tm in series [2] was found to be 44.8 °C.
Turning to GATGCCGGAAACGGCGTC ((.((((....)))).)), the folding enthalpy in series [1] is -21.2 kcal/mol. Moreover, in series [2], the Tm is 62.6 °C.
The matching figures for GATCCAGTGCTGGATC ((((((....)))))): -47.8 kcal/mol and 52.8 °C.
On to GCTAGGCGAAAGCCCTGC ((..(((....)))..)), for which the folding enthalpy in series [1] was -12.3 kcal/mol. For the same sequence, in series [2], the Tm was determined as 39.8 °C.
The corresponding values for GTTATGGGAAACCATAGC (.(((((....))))).) are -24.1 kcal/mol and 36.9 °C.
For GCTCTGCGAAAGCAAGC (((.(((....)))))), the folding enthalpy in series [1] was -16.8 kcal/mol. Besides, the Tm in series [2] was 48.2 °C.
On to GCGGGAGCCGC ((((...)))), for which the folding enthalpy in series [1] is -9.67 kcal/mol. Moreover, in series [2], the Tm stood at 54.9 °C.
The matching figures for GATCTGTACCCAGATC ((((((....)))))): -36.4 kcal/mol and 47.5 °C.
The matching figures for GATCACTAGAGTGATC ((((((....)))))): -40.8 kcal/mol and 56.4 °C.
Regarding GCCGGGCGAAAGCCCAGC ((.((((....)))).)), the folding enthalpy in series [1] is -15.8 kcal/mol. The Tm in series [2] stood at 64.8 °C.
Consider GTCGGTGGAAACGCCGAC (((((.(....).))))), for which the folding enthalpy in series [1] was -50 kcal/mol. Moreover, in series [2], the Tm came out at 63.2 °C.
Regarding GGCTAAACGAAAGTTGCC (((..(((....)))))), the folding enthalpy in series [1] was -22.5 kcal/mol. Besides, the Tm in series [2] stood at 47.6 °C.
The matching figures for GAGAACGAAAGTTATCTC ((((((....)))..))): -26 kcal/mol and 43 °C.
Turning to CGCACGGAAACGTTTGCG ((((((....)))..))), the folding enthalpy in series [1] was -29.5 kcal/mol. Besides, the Tm in series [2] turned out to be 44.1 °C.
Consider GATCTTCTACAAGATC ((((((....)))))), for which the folding enthalpy in series [1] was -30.3 kcal/mol. For the same sequence, in series [2], the Tm was found to be 41.9 °C.
The corresponding values for GTGTCTCGAAAGAGCAC (((.(((....)))))) are -33.4 kcal/mol and 52.2 °C.
Turning to GATCAACTCTTTGATC ((((((....)))))), the folding enthalpy in series [1] is -37.5 kcal/mol. The Tm in series [2] stood at 45.1 °C.
As for GCCATGGGAAACCACAGC ((..(((....)))..)), the folding enthalpy in series [1] is -12.7 kcal/mol. The Tm in series [2] worked out at 26.9 °C.
Turning to GTTTCCGGAAACGGAAGC (.(((((....))))).), in series [1], the folding enthalpy is -16.7 kcal/mol. The Tm in series [2] turned out to be 49.3 °C.
Turning to GTATCCGGAAACGGGTAC (((.(((....))).))), the folding enthalpy in series [1] is -42.2 kcal/mol. Besides, the Tm in series [2] stood at 51.3 °C.
For the sequence GATCCTGGAGAGGATC ((((((....)))))), the folding enthalpy in series [1] is -34.7 kcal/mol. Also, the Tm in series [2] was determined as 54 °C.
Take GCTGCGGGAAACTGCGGC ((.((.(....).)).)): the folding enthalpy in series [1] was -47.5 kcal/mol. Besides, in series [2], the Tm worked out at 51.8 °C.
As for CGGGCGGAAACGCAACCG ((((((....)))..))), the folding enthalpy in series [1] was -23.9 kcal/mol. For the same sequence, in series [2], the Tm turned out to be 49.7 °C.
As for GGCGCCGAAAGGCCAGCC ((((((....)))..))), in series [1], the folding enthalpy is -21.1 kcal/mol. For the same sequence, the Tm in series [2] came to 61 °C.
GATCGTCAACACGATC ((((((....)))))): the folding enthalpy in series [1] is -32.9 kcal/mol. Besides, in series [2], the Tm was 51.5 °C.
